pIC50: −log10 of the molar value. Active and inactive are the calls of the source. No cut-off for these calls is given here.

What all share (assay type): functional, cell-based
Test [1] relates to PC-3M. The test can be described thus: Induction of apoptosis in human PC3M cells assessed as accumulation at subG1 phase at 0.5 ug/ml after 24 hrs by flow cytometry. The essentials: (§1)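 PC-3M cells at about 75% confluency were seeded at 2.5 × 10^5 cells/well and left to reattach overnight at 37 °C in 5% CO2. They were then treated for 24 h in RPMI 1640 with 10% FBS, penicillin 100 IU/mL, streptomycin 50 µg/mL and Glutamax 2 mM. Controls were 0.1% DMSO (negative) and 0.5 µg/mL nocodazole (positive). Floating and adherent cells were pooled, PBS-washed, stained for DNA content with Guava cell cycle reagent, and scored as % sub-G1 by flow cytometry.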
A general note: In flow cytometry, cells or beads pass a laser one at a time.

For test [2], the system named is NIH3T3. The test can be described thus: Induction of apoptosis in mouse NIH3T3 cells assessed as accumulation at subG1 phase at 0.5 ug/ml after 24 hrs by flow cytometry.
The subject of another test is NCI-H460. The test can be described thus: Antiproliferative activity against human NCI-H460 cells by MTT assay. Put shortly: (§2)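 Cells were exposed to serial dilutions of DMSO-dissolved samples for 72 h in RPMI 1640 with 10% fetal bovine serum and glutamax. Viability was read by the tetrazolium (MTT) colorimetric assay as inhibition of proliferation.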
The nature of test [3]: Antiproliferative activity against human PC3M cells by MTT assay. To be noted: PC-3M. Put shortly:
as §2

The subject of test [4] is PC-3M. The test can be described thus: Induction of apoptosis in human PC3M cells assessed as accumulation at subG1 phase at 2.5 to 10 uM after 24 hrs by flow cytometry. Put shortly:
as §1

The subject of a further test is MCF7. The test can be described thus: Antiproliferative activity against human MCF7 cells by MTT assay. The essentials: as §2
In general terms: Tetrazolium dyes change colour on reduction, which living cells bring about.

Another test concerns SF-268. Put plainly: Antiproliferative activity against human SF268 cells by MTT assay. The essentials:
as §2

The subject of another test is MIA PaCa-2. Put plainly: Antiproliferative activity against human MIAPaCa2 cells by MTT assay. Put shortly:
as §2

In test [5] the test system is NIH3T3. The test can be described thus: Induction of apoptosis in mouse NIH3T3 cells assessed as accumulation at subG1 phase at 2.5 to 10 uM after 24 hrs by flow cytometry.

In the case of `COC(=O)Nc1nc2cc(C(=O)c3cccs3)ccc2[nH]1`, the result with PC-3M [1] and in the test on NIH3T3 [2] was Active.
As to `COc1cccc2c1C(=O)c1c(O)c3c(c(O)c1C2=O)C[C@@](O)(C(=O)CO)C[C@@H]3O[C@H]1C[C@H](N)[C@H](O)[C@H](C)O1` [DOXORUBICIN], the pIC50 (in general, the negative decadic logarithm of the IC50, by convention in mol/L) with NCI-H460 was 8.00; in test [3], 5.95.
As for `C=C1CC[C@H]2C(C)(C)CCC[C@]2(C)[C@H]1CC1=C(O)C(=O)C(CO)=CC1=O` [TAURANIN], the result in the test with PC-3M [4] and with NIH3T3 [5] was Active. Also, the negative logarithm of the IC50 (pIC50) in the test with MCF7 was 5.82; with SF-268, 5.74; in the test with MIA PaCa-2 it was 5.55; with NCI-H460, 5.37; in test [3], 5.46.

The values above are taken from ChEMBL document CHEMBL1144804, “Sesquiterpene quinones and related metabolites from Phyllosticta spinarum, a fungal strain endophytic in Platycladus orientalis of the Sonoran Desert” (J Nat Prod, 2008).
